This is an account of results in PubChem BioAssay AID504469 (NMMLSC, 2011).

By EC50 is commonly meant the concentration giving half of the maximal effect.

Activity calls are given as the source filed them.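 How the source made its calls: active means compounds whose fitted GFP dose response EC50 is at or below 33 microM; inactive means the rest.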

System in one test: not listed separately
Put plainly: yeast TOR reporter LAP4-GFP level changes – cell-based, KU SAR set 2, flow cytometry, SAR follow-up (AID 504469). The conditions noted are these: S. cerevisiae LAP4-GFP strain, flow cytometry fluorescence, 3 h; at 100 µM (top of the series). In outline:
(§1)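 Test system: S. cerevisiae LAP4-GFP yeast strain; Input: yeast cells diluted to OD600 of 0.2; Dosing: compound dose-response series; Buffer or medium: synthetic complete yeast growth medium; Incubation: 3 h compound treatment, 30 °C; Detection: Flow-cytometric GFP fluorescence in kMESF units; Read-out basis: EC50 of background-corrected GFP signal.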
(In general: A flow cytometer gives signals particle by particle.)
For the compound `CNc1nc(N)c([N+](=O)[O-])c(Nc2ccccc2F)n1`, the GFP fluorescence (kMESF) is 6.21 kMESF (inactive).

Regarding `CNc1nc(N)c([N+](=O)[O-])c(Nc2cccc(Oc3ccccc3)c2)n1`, the GFP fluorescence (kMESF) was 6.57 kMESF (inactive). Same read-out and setting: to `CNc1nc(NC)c([N+](=O)[O-])c(Nc2cccc(Cl)c2)n1` belongs 6.28 kMESF (inactive); to `CNc1nc(N)c([N+](=O)[O-])c(Nc2cccc(Br)c2)n1`, 6.21 kMESF (inactive); to `CCNc1nc(NC2CCCCC2)c([N+](=O)[O-])c(N2CCOCC2)n1`, 6.5 kMESF (inactive).

In the case of `CNc1nc(N)c([N+](=O)[O-])c(Nc2cccc(OC)c2)n1`, the GFP fluorescence (kMESF) is 6.21 kMESF (inactive). Same read-out and setting: to `CNc1nc(NC2CCCCC2)c([N+](=O)[O-])c(N2CCOCC2)n1` belongs 6.42 kMESF (inactive); to `CNc1nc(N)c([N+](=O)[O-])c(Nc2ccccc2Br)n1`, 6.28 kMESF (inactive); to `CCNc1nc(N)c([N+](=O)[O-])c(Nc2cccc(Cl)c2)n1`, 6.21 kMESF (inactive).

The same test, now with this note: S. cerevisiae LAP4-GFP strain, flow cytometry fluorescence, 3 h; at 300 µM (top of the series).
For `Cc1cc(Nc2cc(Nc3ccccc3)nc(NCc3ccccc3)n2)n[nH]1`, the GFP fluorescence (kMESF) is 4.28 kMESF (inactive). Same read-out and setting: to `COc1cccc(-c2cc(Nc3cc(C)[nH]n3)nc(NCc3ccccc3)n2)c1` belongs 4.54 kMESF (inactive). On the same count and under the same terms, to `CNc1nc(N)cc(Nc2ccccc2F)n1` belongs 4.66 kMESF (inactive); to `CCOC(=O)c1c(N)nc(NC)nc1Nc1cccc(F)c1`, 4.41 kMESF (inactive); to `COC(=O)c1cccc(-c2cc(Nc3cc(C)[nH]n3)nc(NCc3ccccc3)n2)c1`, 4.28 kMESF (inactive). Still for that read-out and setting: to `Cc1cc(Nc2cc(-c3ccccc3)nc(NCc3ccccc3)n2)n[nH]1` belongs 4.41 kMESF (inactive); to `CNc1nc(N)cc(Oc2cccc(Cl)c2)n1`, 4.73 kMESF (inactive); to `O=[N+]([O-])c1c(NC2CCCCC2)nc(NCc2ccccc2)nc1N1CCOCC1`, 4.34 kMESF (inactive). `COc1ccccc1-c1cc(Nc2cc(C)[nH]n2)nc(NCc2ccccc2)n1`: the GFP fluorescence (kMESF) was 4.66 kMESF (inactive).

The test system of another test is S. cerevisiae LAP4-GFP strain, flow cytometry fluorescence, 3 h. Described as above.
Details: not given
In a few lines: as §1
`CNc1nc(N)cc(Nc2cccc(Cl)c2)n1`: the EC50 was 101 µM (inactive). On the same count and under the same terms, the figure for `CNc1nc(N)c(C(=O)c2ccc(C)c(C)c2)c(Nc2cccc(Cl)c2)n1` is 80.9 µM (inactive).
